The test system of assay [1] is Human immunodeficiency virus 1. Nature of the assay: Antiviral activity against Human immunodeficiency virus 1 assessed as inhibition of viral replication. It is filed as functional, organism-based. Put shortly:
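NL4-3 mutant panel (D36G T20-sensitive; five T20-resistant NHR variants) infecting MT-2 cells with peptides at graded concentrations. p24 measured by ELISA on day 4. Run in triplicate as mean ± SD; IC50 and fold change vs D36G.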

Assay [2] is described as follows: (§1) Inhibition of HIV1 Envelope glycoprotein-mediated cell-cell fusion expressed in human HL2/3 cells coincubated with human TZM-b1 cells after 6 to 8 hrs by luciferase assay. Type of assay: cell-based. The following applies: Human immunodeficiency virus 1, TZM-b1.
In the next assay the test system is TZM-b1. The assay is described as §1. It is filed as cell-based. To be noted: Human immunodeficiency virus 1.

Active and inactive are the calls of the source. No cut-off for these calls is given here.

For the compound `Cc1ccc(C)n1-c1ccc(O)c(C(=O)O)c1`, the half-maximal effective concentration (EC50) in assay [1] is 0.69 µM.
Turning to `Cc1ccc(C)n1-c1ccc(OCC(=O)O)c(C(=O)O)c1`, the 50% inhibitory concentration (IC50) in assay [2] was > 100 µM.
Same read-out and setting: then `Cc1ccc(C)n1-c1ccc(C(=O)O)c(OCC(=O)O)c1`, with > 100 µM.
On to `Cc1cc(C(=O)O)c(C)n1-c1ccc(O)c(C(=O)O)c1`, for which the inhibition entry with TZM-b1 is “inactive”.
In the case of `Cc1cc(C(=O)O)c(C)n1-c1ccc(C(=O)O)c(O)c1`, the inhibition result in the assay on TZM-b1 was “inactive”.

These data come from ChEMBL document CHEMBL2321797 (J Med Chem, 2013).
